Compound activity: PubChem, several laboratories
This is a sample that favours compounds with a hit; in the whole collection about 1.9% have one here.
NadD inh: NadD (S. aureus) enzyme inhibition. 360,000 compounds, 0.78% hits. inhibition, % at 20 µM. AID 602399. purified NadD enzyme, colorimetric absorbance read-out; in the data active means inhibition above about 26%
IMP-1 inhibitor: inhibitors of Pseudomonas aeruginosa IMP-1 metallo-beta-lactamase; inhibition, % at 5.6 µM; 290,000 compounds, 0.45% hits; AID 1556; purified IMP-1, nitrocefin hydrolysis, epi-absorbance fluorescence;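 active means inhibition above the mean plus 3 SD of all compounds in the same screening run, cut at about 4.5% in these data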;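 further: 0% = IMP-1 with DMSO and 100% = DMSO wells lacking enzyme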
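Material – recombinant IMP-1 enzyme, purified · Amount – IMP-1 0.2 nM before substrate addition · Medium – HEPES buffer pH 7.1 with ZnSO4 and Brij 35 · Timing – 25 °C, 15 min preincubation, 25 min reaction · Measured by – plate fluorescence quenching by hydrolysis product, ex 480/em 530 nm · Read-out – percent enzyme inhibition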
VIM-2 inhibitor: blocks Pseudomonas aeruginosa VIM-2 metallo-beta-lactamase. inhibition, % at 5.6 µM. purified VIM-2, nitrocefin hydrolysis, epi-absorbance fluorescence. 290,000 compounds, 0.89% hits. AID 1527;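 active means inhibition above the mean of all tested compounds plus 3 SD, cutoff set per screening run, cut at about 7.5% in these data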;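 further: red hydrolysis product quenches plate fluorescence so inhibitors raise well fluorescence; 0% = enzyme with DMSO and 100% = DMSO without enzyme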
core dimer inh: HCV core protein dimerization inhibition; 300,000 compounds, 0.33% hits; inhibition, % at 5 µM; TR-FRET GST/Flag-core106 dimerization, 1536-well;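 active means inhibition above the mean of all tested compounds plus 3 SD, set per screening campaign, cut at about 45% in these data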
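Material: Tagged HCV core106 pair (GST and Flag) | Amount: GST-core106 13.5 nM, Flag-core106 17 nM | Medium: KF-containing HEPES buffer, pH 7.45, DTT, CHAPS, BSA | Reagent: Eu donor and XL665 acceptor anti-tag antibodies | Schedule: 4 h at 22.5 °C | Technique: Time-resolved FRET, ex 340 nm, em 617 and 671 nm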
NadD conf: confirmation of Staphylococcus aureus NadD inhibitors | shares compounds with NadD inh | purified S. aureus NadD, colorimetric enzyme assay | inhibition, % at 20 µM | 2,000 compounds, 13% hits | AID 624309; in the data active means inhibition mostly above about 42%, no sharp cut-off; inactive means mostly below about 42%
Active calls of the source: *; . = not tested or not shown; ! = repeats disagree.

SMILES	NadD inh	IMP-1 inhibitor	VIM-2 inhibitor	core dimer inh	NadD conf
CC(C)C1Nc2ccc(C(=O)O)cc2C2C=CCC21 (stereo not drawn)	1	-2	-4	-3	.
Brc1ccc(-c2ccc(/C=N/Nc3nncc(-c4ccccc4)n3)o2)cc1	29*	-4	-3	10	9
CC(=O)Nc1cccc(C(=O)Nc2cccnc2)c1	-1	-2	-3	-3	.
COc1ccc(C(C(=O)NC2CCCC2)N(C(=O)c2snc(-c3ccc(F)cc3)c2N)c2cccc(F)c2)cc1 (stereo not drawn)	39*	1	3	27	6
NS(=O)(=O)c1cc(C(=O)N2CCNC(=O)C2)ccc1Cl	-1	-3	-2	-1	.
C#CCCc1cocc1/C=[N+](\[O-])c1ccc(C(=O)OCC)cc1	42*	.	.	.	31
NS(=O)(=O)c1cccc(NC(=O)COC(=O)c2cc(-c3ccc(Cl)cc3)nc3ccccc23)c1	32*	-1	-2	27	37
NC(=O)c1cccc([N+](=O)[O-])c1	2	.	.	.	.
O=C(NCCc1ccccc1)c1ccc2c(c1)S(=O)(=O)c1cc(Cl)ccc1C2=O	-8	.	.	.	.
COCCNc1ccc(-c2nn(C)c(=O)c3ccccc23)cc1[N+](=O)[O-]	-6	-2	2	-6	.
Nc1[nH]c(C(=O)c2ccccc2)c(-c2ccc([N+](=O)[O-])cc2)c1C(=O)NCCc1c[nH]c2ccccc12	43*	.	.	.	24
Cc1[nH]c2ccc(C(=O)NCCCN3CCCC3)cc2c1C	4	-1	0	-6	.
Cc1ccccc1COc1ccc(/C(O)=C2/C(=O)C(=O)N(CCCn3ccnc3)C2c2ccco2)cc1 (stereo not drawn)	31*	.	.	7	53*
COc1cc(OC)cc(C2=Cc3ccccc3C(CC(=O)c3ccco3)N2c2ccc(-c3cccnc3)cc2)c1 (stereo not drawn)	35*	.	.	.	36
COc1ccc(S(=O)(=O)N2CCC(C(=O)NCCN3CCOCC3)CC2)cc1OC	33*	-1	-3	3	3
O=C(CSc1n[nH]c(-c2cccs2)n1)N1CCN(S(=O)(=O)c2ccc3ccccc3c2)CC1	47*	-4	-2	17	29
Cc1ccc2[nH]c(C)c(CCNC(=O)c3cc4cc([N+](=O)[O-])ccc4oc3=O)c2c1	33*	-3	-3	50*	5
Cc1ccc([N+](=O)[O-])cc1-c1ccc(/C=C(\C#N)c2[nH]nc(N)c2C#N)o1	28*	-3	0	4	5
O=C(NCc1ccco1)c1cccc2c1C(=O)c1ccc(N3CCC(Cc4ccccc4)CC3)cc1S2(=O)=O	39*	.	.	.	5
COc1cc(/C=C2/N=C(c3ccccc3)OC2=O)c(F)cc1OCc1ccccc1	39*	.	.	16	6
Cc1ccc2nc(SCC(=O)Nc3cc(C)on3)c(C)cc2c1	1	1	-2	-7	.
Cc1ccccc1-c1cc(C(=O)Nc2sc(C(=O)OC(C)C)c(C)c2C#N)c2ccccc2n1	74*	-2	-1	25	27
COc1ccccc1/C=C1/SC(=O)N(CCC(=O)Nc2ccc(S(=O)(=O)Nc3nccs3)cc2)C1=O	56*	-3	-1	28	33
O=C(Nc1cccc(S(=O)(=O)NCc2ccco2)c1)c1cc(-c2ccccc2)nc2ccccc12	35*	-1	-2	24	32
COc1ccc(C2=NN(c3nc(-c4ccccc4)c(CC(=O)O)s3)C(c3ccco3)C2)cc1 (stereo not drawn)	61*	0	-2	87*	72*
SMILES	NadD inh	IMP-1 inhibitor	VIM-2 inhibitor	core dimer inh	NadD conf
O=C(O)COc1ccccc1/C=N/NC(=O)c1cc(-c2ccc(Cl)cc2)nc2ccccc12	24*	-4	-3	21	53*
CN(C)c1ccc(-c2cccc(C3CC=CC4C3C(=O)N(Cc3ccccc3)C4c3ccc(C(F)(F)F)cc3)c2)cc1 (stereo not drawn)	31*	.	.	12	13
CCN(CC)C(=O)CSc1nnc(-c2ccccn2)n1-c1ccccc1OC	3	-2	-1	-1	.
CCOc1ccc(S(=O)(=O)Nc2ccc(C(=O)N/N=C/c3c(C)nn(-c4ccccc4)c3N3CCCC3)cc2)cc1	33*	-3	-3	45	24
Cc1cc(C)cc(C(=O)Oc2cc(C)[nH]c(=O)c2[N+](=O)[O-])c1	6	-4	-2	-4	.
COc1ccc(S(=O)(=O)N(C)C[C@H]2Oc3ncc(-c4ccncc4)cc3C(=O)N([C@@H](C)CO)C[C@@H]2C)cc1	4	.	.	.	.
O=C(NNC(=O)c1cc(-c2ccco2)nc2ccccc12)c1ccccc1	5	-2	-3	8	.
CCCSc1nnc(NC(=O)c2sc3nc(-c4cccs4)ccc3c2N)s1	37*	-4	-4	25	10
CCN(CC)S(=O)(=O)c1cc(NC(=O)COC(=O)C2CCC2)ccc1C	0	.	.	.	.
COc1ccccc1NS(=O)(=O)c1ccc(N/N=C/c2c(C)nn(-c3ccccc3)c2N2CCCC2)c([N+](=O)[O-])c1	38*	-1	-2	23	14
Cc1c(OCC(=O)OC(C)(C)C)ccc2c3c(c(=O)oc12)CCC3	-6	-5	0	7	.
CCn1nc(Cc2cccc3ccccc23)c(C#N)c1N	-2	.	.	1	.
CCCN1CCN(CCCNC(=O)c2cc3c(=O)[nH]c4ccc(C)cc4c3s2)CC1	-10	-4	6	0	.
COc1ccc(Cl)cc1NC(=O)COC(=O)C1=NNC(=O)CC1	-2	.	.	.	.
O=C(O)CC/C(=C/c1cccc(NC(=O)c2ccccc2Cl)c1)c1nc2ccccc2s1	47*	.	.	.	40
CC(C)c1ccc(Nc2nnc(SCC(=O)Nc3ncc(S(=O)(=O)c4ccc([N+](=O)[O-])cc4)s3)s2)cc1	36*	1	-1	27	9
CC1(C)CNC(=O)CC(C)(C)N1	9	-2	0	-11	.
Cc1cc(SCC(=O)NC(=O)NCc2ccco2)nc2ccccc12	6	-3	0	22	.
CCC(=O)N(Cc1ccc2c(c1)OCO2)Cc1cc2cc(OC)ccc2[nH]c1=O	33*	-5	-3	1	12
COc1ccccc1N1CCN(c2nc3ccccc3nc2C(C#N)C(=O)OC(C)C)CC1 (stereo not drawn)	37*	0	-1	19	6
COC(=O)CN1C(=O)[C@H]2[C@@H](c3ccc(C)o3)N3C(=O)CN(CC4CC4)C(=O)[C@@]3(C)[C@H]2C1=O	2	-3	-2	-9	.
